In ChEMBL document CHEMBL1811814, “Synthesis and evaluation of indole, pyrazole, chromone and pyrimidine based conjugates for tumor growth inhibitory activities--development of highly efficacious cytotoxic agents” (Eur J Med Chem, 2010):

Tests used:
Assay type in all cases: functional
NCI-H460 = assay: Growth inhibition of human NCI-H460 cells
[1] = Growth inhibition of human […] cells assessed tumor cell growth at 10^-5 M; set-up: scale not given: the % may be the effect or the level left
Outline: (§1)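 NCI 60-human-tumor-cell-line panel screen. Each compound was tested at a single concentration of 10^-5 M, and percent growth of tumor cells was recorded for each cell line. Growth inhibition was expressed from these percent-growth values.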

Malme-3M [2] = assay: Growth inhibition of human MALME-3M cells
IGROV-1 = assay: Growth inhibition of human IGROV1 cells assessed tumor cell growth at 10^-5 M; set-up: scale not given: the % may be the effect or the level left; outline: as §1
MCF7 = assay: Growth inhibition of human MCF7 cells assessed tumor cell growth at 10^-5 M; set-up: scale not given: the % may be the effect or the level left; outline: as §1
HL-60(TB) [3] = assay: Growth inhibition of human HL-60(TB) cells
A549 = assay: Growth inhibition of human A549 cells assessed tumor cell growth at 10^-5 M; set-up: scale not given: the % may be the effect or the level left; outline: as §1
MOLT-4 = assay: Growth inhibition of human MOLT4 cells assessed tumor cell growth at 10^-5 M; set-up: scale not given: the % may be the effect or the level left; outline: as §1
[4] = Growth inhibition of human Hs 578T cells
MDA-MB-468 [5] = assay: Growth inhibition of human MDA-MB-468 cells
HCC 2998 = assay: Growth inhibition of human HCC2998 cells
RXF 393 = assay: Growth inhibition of human RXF393 cells assessed tumor cell growth at 10^-5 M; set-up: scale not given: the % may be the effect or the level left; outline: as §1
A498 = assay: Growth inhibition of human A498 cells assessed tumor cell growth at 10^-5 M; set-up: scale not given: the % may be the effect or the level left; outline: as §1
HT-29 [6] = assay: Growth inhibition of human HT-29 cells
ACHN = assay: Growth inhibition of human ACHN cells assessed tumor cell growth at 10^-5 M; set-up: scale not given: the % may be the effect or the level left; outline: as §1
NCI-H226 = assay: Growth inhibition of human NCI-H226 cells
MDA-MB-468 [7] = assay: Growth inhibition of human MDA-MB-468 cells assessed tumor cell growth at 10^-5 M; set-up: scale not given: the % may be the effect or the level left; outline: as §1
COLO 205 = assay: Growth inhibition of human COLO205 cells assessed tumor cell growth at 10^-5 M; set-up: scale not given: the % may be the effect or the level left; outline: as §1
SNB-75 = assay: Growth inhibition of human SNB75 cells assessed tumor cell growth at 10^-5 M; set-up: scale not given: the % may be the effect or the level left
Outline: (§2)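 Single-dose screen at 10^-5 M across the 60 human tumor cell line panel, run to NCI standards. The value is the percent growth of each cell line in the presence of compound. Compounds active at this dose moved on to five-concentration testing (10^-4 to 10^-8 M).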

TK-10 = assay: Growth inhibition of human TK10 cells assessed tumor cell growth at 10^-5 M; set-up: scale not given: the % may be the effect or the level left; outline: as §2
SK-OV-3 = assay: Growth inhibition of human SKOV3 cells assessed tumor cell growth at 10^-5 M; set-up: scale not given: the % may be the effect or the level left; outline: as §1
MDA-MB-231 = assay: Growth inhibition of human MDA-MB-231 cells assessed tumor cell growth at 10^-5 M; set-up: scale not given: the % may be the effect or the level left; outline: as §1
HOP-62 = assay: Growth inhibition of human HOP62 cells
KM12 [8] = assay: Growth inhibition of human KM12 cells
Malme-3M [9] = assay: Growth inhibition of human MALME-3M cells assessed tumor cell growth at 10^-5 M; set-up: scale not given: the % may be the effect or the level left; outline: as §1
EKVX = assay: Growth inhibition of human EKVX cells assessed tumor cell growth at 10^-5 M; set-up: scale not given: the % may be the effect or the level left; outline: as §1
KM12 [10] = assay: Growth inhibition of human KM12 cells assessed tumor cell growth at 10^-5 M; set-up: scale not given: the % may be the effect or the level left; outline: as §1
SN12C = assay: Growth inhibition of human SN12C cells
UACC-62 [11] = assay: Growth inhibition of human UACC62 cells
SF-268 = assay: Growth inhibition of human SF268 cells assessed tumor cell growth at 10^-5 M; set-up: scale not given: the % may be the effect or the level left; outline: as §1
DU-145 = assay: Growth inhibition of human DU145 cells
NCI-H23 = assay: Growth inhibition of human NCI-H23 cells
SK-MEL-5 = assay: Growth inhibition of human SK-MEL-5 cells assessed tumor cell growth at 10^-5 M; set-up: scale not given: the % may be the effect or the level left; outline: as §1
UACC-62 [12] = assay: Growth inhibition of human UACC62 cells assessed tumor cell growth at 10^-5 M; set-up: scale not given: the % may be the effect or the level left; outline: as §2
SNB-19 [13] = assay: Growth inhibition of human SNB19 cells assessed tumor cell growth at 10^-5 M; set-up: scale not given: the % may be the effect or the level left; outline: as §2
K562 = assay: Growth inhibition of human K562 cells assessed tumor cell growth at 10^-5 M; set-up: scale not given: the % may be the effect or the level left; outline: as §1
CCRF-CEM [14] = assay: Growth inhibition of human CCRF-CEM cells
NCI-H522 [15] = assay: Growth inhibition of human NCI-H522 cells
SNB-19 [16] = assay: Growth inhibition of human SNB19 cells
SF-295 = assay: Growth inhibition of human SF295 cells
CCRF-CEM [17] = assay: Growth inhibition of human CCRF-CEM cells assessed tumor cell growth at 10^-5 M; set-up: scale not given: the % may be the effect or the level left; outline: as §1
T47D [18] = assay: Growth inhibition of human T47D cells
HL-60(TB) [19] = assay: Growth inhibition of human HL-60(TB) cells assessed tumor cell growth at 10^-5 M; set-up: scale not given: the % may be the effect or the level left
Outline: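 HL-60(TB), part of the 60-line panel, tested at a single concentration of 10^-5 M. The read-out is percent tumor cell growth relative to untreated growth.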

U-251 = assay: Growth inhibition of human U251 cells
HT-29 [20] = assay: Growth inhibition of human HT-29 cells assessed tumor cell growth at 10^-5 M; set-up: scale not given: the % may be the effect or the level left; outline: as §1
SW-620 = assay: Growth inhibition of human SW620 cells
M14 = assay: Growth inhibition of human M14 cells assessed tumor cell growth at 10^-5 M; set-up: scale not given: the % may be the effect or the level left; outline: as §1
OVCAR-5 = assay: Growth inhibition of human OVCAR5 cells assessed tumor cell growth at 10^-5 M; set-up: scale not given: the % may be the effect or the level left; outline: as §1
NCI-H522 [21] = assay: Growth inhibition of human NCI-H522 cells assessed tumor cell growth at 10^-5 M; set-up: scale not given: the % may be the effect or the level left; outline: as §1
T47D [22] = assay: Growth inhibition of human T47D cells assessed tumor cell growth at 10^-5 M; set-up: scale not given: the % may be the effect or the level left; outline: as §2
[23] = read-out: LC50 (the source's name)

For `O=C1Nc2ccccc2/C1=C/c1cn(C(=O)c2c(Cl)cccc2Cl)c2ccccc12`, which GI50 (NCI-H460) is on record?
The GI50 was 1.9 µM.

And the CC50 (NCI-H460; [23])?
Its CC50 is 7.9 µM.

What about the Activity [1] of the same molecule?
The Activity was 51.8%.

And the GI50 (Malme-3M [2])?
The GI50 was 2.6 µM.

What about the CC50 (Malme-3M [2]; [23]) of the same molecule?
The CC50 was 58.8 µM.

And the Activity (IGROV-1)?
Its Activity is 25.7%.

And the Activity (MCF7)?
The Activity was 22.9%.

And the GI50 (HL-60(TB) [3])?
The GI50 was 2.4 µM.

What about the CC50 (HL-60(TB) [3]; [23]) of the same molecule?
The CC50 was > 100 µM.

And the Activity (A549)?
Its Activity is 36.7%.

What about the Activity (MOLT-4) of the same molecule?
The Activity was 43.9%.

What about the GI50 [4] of the same molecule?
The GI50 was 2.2 µM.

And the CC50 [4, 23]?
Its CC50 is > 100 µM.

And the GI50 (MDA-MB-468 [5])?
The GI50 was 4.4 µM.

And the CC50 (MDA-MB-468 [5]; [23])?
The CC50 was 69.1 µM.

And the GI50 (HCC 2998)?
The GI50 was 6 µM.

What about the CC50 (HCC 2998; [23]) of the same molecule?
The CC50 was 52.4 µM.

What about the Activity (RXF 393) of the same molecule?
The Activity was -4.1%.

What about the Activity (A498) of the same molecule?
The Activity was 52.5%.

And the GI50 (HT-29 [6])?
The GI50 was 3.8 µM.

And the CC50 (HT-29 [6]; [23])?
Its CC50 is 54.9 µM.

What about the Activity (ACHN) of the same molecule?
Its Activity is 43.6%.

And the GI50 (NCI-H226)?
Its GI50 is 7.4 µM.

What about the CC50 (NCI-H226; [23]) of the same molecule?
Its CC50 is 83.1 µM.

What about the Activity (MDA-MB-468 [7]) of the same molecule?
The Activity was 32.6%.

And the Activity (COLO 205)?
Its Activity is 41.7%.

And the Activity (SNB-75)?
The Activity was 54.6%.

What about the Activity (TK-10) of the same molecule?
The Activity was 90.7%.

And the Activity (SK-OV-3)?
The Activity was 71.8%.

And the Activity (MDA-MB-231)?
The Activity was 55%.

And the GI50 (HOP-62)?
The GI50 was 12.8 µM.

What about the CC50 (HOP-62; [23]) of the same molecule?
The CC50 was > 100 µM.

And the GI50 (KM12 [8])?
Its GI50 is 1.8 µM.

And the CC50 (KM12 [8]; [23])?
The CC50 was 8.9 µM.

What about the Activity (Malme-3M [9]) of the same molecule?
The Activity was 116.7%.

What about the Activity (EKVX) of the same molecule?
The Activity was 81.4%.

What about the Activity (KM12 [10]) of the same molecule?
The Activity was 54.7%.

And the GI50 (SN12C)?
The GI50 was 3.9 µM.

What about the CC50 (SN12C; [23]) of the same molecule?
The CC50 was 70.7 µM.

And the GI50 (UACC-62 [11])?
The GI50 was 4.9 µM.

What about the CC50 (UACC-62 [11]; [23]) of the same molecule?
The CC50 was 61.6 µM.

And the Activity (SF-268)?
The Activity was 56.5%.

And the GI50 (DU-145)?
Its GI50 is 2.7 µM.

What about the CC50 (DU-145; [23]) of the same molecule?
The CC50 was 46.7 µM.

And the GI50 (NCI-H23)?
The GI50 was 4.1 µM.

What about the LC50 (concentration killing 50% of cells) (NCI-H23) of the same molecule?
The LC50 (concentration killing 50% of cells) was 50.1 µM.

What about the Activity (SK-MEL-5) of the same molecule?
Its Activity is 63%.

What about the Activity (UACC-62 [12]) of the same molecule?
Its Activity is 36.7%.

What about the Activity (SNB-19 [13]) of the same molecule?
Its Activity is 68.6%.

And the Activity (K562)?
Its Activity is 45.6%.

And the GI50 (CCRF-CEM [14])?
The GI50 was 0.34 µM.

What about the CC50 (CCRF-CEM [14]; [23]) of the same molecule?
The CC50 was > 100 µM.

And the GI50 (NCI-H522 [15])?
Its GI50 is 4.2 µM.

What about the LC50 (concentration killing 50% of cells) (NCI-H522 [15]) of the same molecule?
Its LC50 (concentration killing 50% of cells) is 54.9 µM.

What about the GI50 (SNB-19 [16]) of the same molecule?
The GI50 was 7.2 µM.

What about the CC50 (SNB-19 [16]; [23]) of the same molecule?
Its CC50 is > 100 µM.

And the GI50 (SF-295)?
The GI50 was 2.2 µM.

What about the CC50 (SF-295; [23]) of the same molecule?
The CC50 was 66.1 µM.

And the Activity (CCRF-CEM [17])?
The Activity was 70.5%.

And the GI50 (T47D [18])?
Its GI50 is 4.1 µM.

What about the CC50 (T47D [18]; [23]) of the same molecule?
Its CC50 is > 100 µM.

And the Activity (HL-60(TB) [19])?
Its Activity is 72.1%.

What about the GI50 (U-251) of the same molecule?
Its GI50 is 3.4 µM.

And the CC50 (U-251; [23])?
Its CC50 is 54.9 µM.

What about the Activity (HT-29 [20]) of the same molecule?
Its Activity is 69.6%.

What about the GI50 (SW-620) of the same molecule?
Its GI50 is 2.9 µM.

And the CC50 (SW-620; [23])?
The CC50 was 52.4 µM.

And the Activity (M14)?
Its Activity is 66.2%.

And the Activity (OVCAR-5)?
Its Activity is 84.9%.

And the Activity (NCI-H522 [21])?
Its Activity is 55.3%.

And the Activity (T47D [22])?
The Activity was 47.7%.
